# Laboratory results taken from article PMC4306626 (Journal of chromatography. B, Analytical technologies in …, 2015).
# Several values for one entry are separate records, joined by “and”; a condition that tells them apart may be missing. Equal values may be shown once. Marks after values point to notes of the source that are not given here.
# Experiments:
# [1] = Pharmacokinetics in nude mice after single IP or PO dose; assay type: in vivo, athymic nude (Nu/Nu) mice; details: for clearance (Cl/F): range over doses; for AUC(0-t) / Cmax / MRT / Vd/F / MRT inf / Tmax / half-life / AUC(0-inf): female, athymic nude (Nu/Nu), mouse, plasma
# Outline: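 Female athymic nude mice, 3–4 weeks old, received a single 0.1 mL dose at 10, 20 or 40 mg/kg, given IP or by oral gavage. Vehicle was cremophor:ethanol:PBS (12.5:12.5:75). Four to five mice per group were killed at 0.5, 1, 4, 8 and 12 h. Cardiac blood went into sodium citrate on ice. Plasma was protein-precipitated with internal standard and assayed by UPLC/MS/MS (5–1000 ng/mL). Pooled non-compartmental analysis used linear/log-linear trapezoids.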
# [2] = Stability of EHop-016 in mouse plasma; assay type: in vitro ADME; details: for Concentration Measured (Mean ± S.D.): n=6; for Accuracy (% RE): stable if within ± 15 %
# Outline: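 Test compound was spiked into mouse plasma at 5 and 1000 ng/mL and held on the bench for 5 h, six replicates per level. It was then extracted by protein precipitation and quantified by UPLC/MS/MS against plasma calibration standards. Accuracy was %RE against nominal and precision was %RSD. The compound counted as stable when %RE was within ± 15 %.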
# [3] = Physicochemical properties
# [4] = tested on: Rac; details: read-out: IC50, Rac activity; metastatic cancer cells; cited from earlier work
# [5] = tested on: Rho GTPase Cdc42; details: higher concentrations; cited from earlier work
# [6] = tested on: metastatic cancer cells; details: higher concentrations; cited from earlier work
# [7] = tested on: Rac with the guanine nucleotide exchange factor Vav2; details: cited from earlier work
# [8] = tested on: p21-activated kinase 1 (PAK1); details: cited from earlier work
# [9] = tested on: metastatic cancer cells; details: cited from earlier work
# [10] = tested on: Akt and Jun kinase (JNK); details: breast and prostate cancer cell lines; cited from earlier work
# [11] = tested on: c-Myc and Cyclin D; details: breast and prostate cancer cell lines; cited from earlier work
# [12] = tested on: human T-lymphocyte; details: cited from earlier work
# [13] = tested on: murine melanoma cell; details: cited from earlier work
# [14] = tested on: human leukemic cell; details: cited from earlier work
# [15] = tested on: murine leukemic cell; details: cited from earlier work
# [16] = tested on: endothelial cells; details: in vitro; cited from earlier work
# [17] = tested on: mammary fat pad tumor; details: 25 mg/kg body weight (BW), nude mice; cited from earlier work
# [18] = Benchtop (5 Hr), nominal 5 ng/mL
# [19] = Benchtop (5 Hr), nominal 1000 ng/mL
smiles,measurement,setting,value
"CCn1c2ccccc2c2cc(Nc3ccnc(NCCCN4CCOCC4)n3)ccc21 [EHop-016, (N4-(9-Ethyl-9H-carbazol-3-yl)-N2-(3-morpholin-4-yl-propyl)-pyrimidine-2,4-diamine)]",Cl/F,"[1]; IP, 10 mg/kg",494.2 ± 79.4 mL/h
same,Lambda-z,"[1]; IP, 10 mg/kg",.12 ± 0.01 hr ^−1
same,AUC0-t/Dose,"[1]; IP, 10 mg/kg, n=5",32.80 ± 4.21^a
same,Cl/F,"[1]; IP, 20 mg/kg",464.7 ± 51.5 mL/h
same,Lambda-z,"[1]; IP, 20 mg/kg",.15 ± .01 hr ^−1
same,AUC0-t/Dose,"[1]; IP, 20 mg/kg, n=5",38.42 ± 3.53^a
same,Cl/F,"[1]; IP, 40 mg/kg",394.2 ± 46.6 mL/h
same,Lambda-z,"[1]; IP, 40 mg/kg",.18 ± .01 hr ^−1
same,AUC0-t/Dose,"[1]; IP, 40 mg/kg, n=5",46.75 ± 5.42^a
same,clearance (Cl/F),[1]; IP,394 to 494 mL/h and 394.2 to 494.2 mL/h
same,relative bioavailability after oral gavage,"[1]; PO vs IP, range over the tested doses",26% - 40%
same,plasma drug concentrations lower after PO than after IP,[1]; PO vs corresponding IP dosages,~ 10 times
same,Cl/F,"[1]; PO, 10 mg/kg",1315.3 mL/h and 1315.3 ± 281.7 mL/h
same,Lambda-z,"[1]; PO, 10 mg/kg",.20 ± .01 hr ^−1
same,AUC0-t/Dose,"[1]; PO, 10 mg/kg, n=4",13.37 ± 2.25
same,"Frel (relative bioavailability, PO to IP)","[1]; PO, 20 mg/kg",33.4 ± 4.9%
same,AUC0-t/Dose,"[1]; PO, 20 mg/kg, n=4",12.85 ± 3.11
same,Cl/F,"[1]; PO, 40 mg/kg",1251.4 mL/h and 1251.4 ± 388.1 mL/h
same,"Frel (relative bioavailability, PO to IP)","[1]; PO, 40 mg/kg",26.0 ± 3.1%
same,Lambda-z,"[1]; PO, 40 mg/kg",.12 ± .001 hr ^−1
same,AUC0-t/Dose,"[1]; PO, 40 mg/kg, n=4",12.17 ± 2.9
same,clearance (Cl/F),[1]; PO,1251 to 1315 mL/h
same,elimination half-life (t1/2),"[1]; PO, range over the tested doses",3.44 to 5.87 h
same,Vss,"[1]; after IP doses, approximately",65 to 72 L/kg BW
same,AUC(0-t),[1]; ip,328 to 1870 ng·h/mL
same,Cmax,[1]; ip,163 to 835 ng/mL
same,MRT,[1]; ip,4.21 to 6.75 h
same,Vd/F,[1]; ip,2.2 to 4.1 L
same,AUC(0-t),"[1]; ip, 10 mg/kg",328 ± 42.1 ng·h/mL
same,Cmax,"[1]; ip, 10 mg/kg",163 ± 17.7 ng/mL
same,MRT inf,"[1]; ip, 10 mg/kg",6.75 ± 0.27 h
same,Tmax,"[1]; ip, 10 mg/kg",0.5 h
same,Vd/F,"[1]; ip, 10 mg/kg",4.09 ± 0.297 L
same,half-life,"[1]; ip, 10 mg/kg, t1/2, IP",5.73 ± 0.43 h
same,AUC(0-t),"[1]; ip, 20 mg/kg",768 ± 70.6 ng·h/mL
same,Cmax,"[1]; ip, 20 mg/kg",455 ± 50.3 ng/mL
same,MRT inf,"[1]; ip, 20 mg/kg",4.73 ± 0.27 h
same,Tmax,"[1]; ip, 20 mg/kg",0.5 h
same,Vd/F,"[1]; ip, 20 mg/kg",3.12 ± 0.0927 L
same,half-life,"[1]; ip, 20 mg/kg, t1/2, IP",4.66 ± 0.35 h
same,AUC(0-inf),"[1]; ip, 40 mg/kg",328 to 1870 ng·h/mL
same,AUC(0-t),"[1]; ip, 40 mg/kg",1870 ± 217 ng·h/mL
same,Cmax,"[1]; ip, 40 mg/kg",834 ± 88.9 ng/mL
same,MRT inf,"[1]; ip, 40 mg/kg",4.21 ± 0.14 h
same,Tmax,"[1]; ip, 40 mg/kg",0.5 h
same,Vd/F,"[1]; ip, 40 mg/kg",2.16 ± 0.337 L
same,half-life,"[1]; ip, 40 mg/kg, t1/2, IP",3.79 ± 0.12 h
same,Tmax,"[1]; other: intraperitoneal and oral, 20 mg/kg",0.5 h
same,AUC(0-t),[1]; po,134 to 487 ng·h/mL
same,Cmax,[1]; po,26 to 90 ng/mL
same,MRT,[1]; po,6.59 to 8.76 h
same,Vd/F,[1]; po,6.5 to 10.6 L
same,AUC(0-t),"[1]; po, 10 mg/kg",134 ± 22.5 ng·h/mL
same,Cmax,"[1]; po, 10 mg/kg",26.1 ± 10.1 ng/mL
same,MRT inf,"[1]; po, 10 mg/kg",6.59 ± 0.37 h
same,Tmax,"[1]; po, 10 mg/kg",0.5 h
same,Vd/F,"[1]; po, 10 mg/kg",6.53 ± 1.78 L
same,half-life,"[1]; po, 10 mg/kg, t1/2, PO",3.44 ± 0.15 h
same,AUC(0-t),"[1]; po, 20 mg/kg",257 ± 62.3 ng·h/mL
same,Cmax,"[1]; po, 20 mg/kg",35.1 ± 11 ng/mL
same,Tmax,"[1]; po, 20 mg/kg",1 h
same,AUC(0-inf),"[1]; po, 40 mg/kg",133 to 487 ng·h/mL
same,AUC(0-t),"[1]; po, 40 mg/kg",487 ± 116 ng·h/mL
same,Cmax,"[1]; po, 40 mg/kg",89.7 ± 17.6 ng/mL
same,MRT inf,"[1]; po, 40 mg/kg",8.76 ± 0.43 h
same,Tmax,"[1]; po, 40 mg/kg",0.5 h
same,Vd/F,"[1]; po, 40 mg/kg",10.6 ± 3.39 L
same,half-life,"[1]; po, 40 mg/kg, t1/2, PO",5.87 ± 0.06 h
same,share of the drug in the bloodstream,[1]; suggested by Vss values,< 1%
same,stability in mouse plasma,[2]; 12 freeze-thaw cycles lasting 12 hours and six freeze-thaw cycles lasting 24 hours,stable
same,Concentration Measured (Mean ± S.D.),[2]; [18],4.67 ± 0.36 ng/mL
same,Accuracy (% RE),[2]; [18],−6.6 % RE
same,Concentration Measured (Mean ± S.D.),[2]; [19],999.39 ± 17.23 ng/mL
same,Accuracy (% RE),[2]; [19],−0.1 % RE
same,Accuracy (% RE),"[2]; Freeze-Thaw 6 Cycles (24 Hr), nominal 5 ng/mL",14.3 % RE
same,Accuracy (% RE),"[2]; Freeze-Thaw 6 Cycles (24 Hr), nominal 1000 ng/mL",11.6 % RE
same,Concentration Measured (Mean ± S.D.),"[2]; Freeze-Thaw 6 Cycles (24 Hr), −80°C, nominal 5 ng/mL",5.71 ± 0.34 ng/mL
same,Concentration Measured (Mean ± S.D.),"[2]; Freeze-Thaw 6 Cycles (24 Hr), −80°C, nominal 1000 ng/mL",1116.32 ± 27.38 ng/mL
same,Accuracy (% RE),"[2]; Freeze-Thaw 12 Cycles (12 Hr), nominal 5 ng/mL",11.3 % RE
same,Accuracy (% RE),"[2]; Freeze-Thaw 12 Cycles (12 Hr), nominal 1000 ng/mL",12.8 % RE
same,Concentration Measured (Mean ± S.D.),"[2]; Freeze-Thaw 12 Cycles (12 Hr), −80°C, nominal 5 ng/mL",5.57 ± 0.05 ng/mL
same,Concentration Measured (Mean ± S.D.),"[2]; Freeze-Thaw 12 Cycles (12 Hr), −80°C, nominal 1000 ng/mL",1127.70 ± 14.36 ng/mL
same,Accuracy (% RE),"[2]; Long Term Stability 26 Days, nominal 5 ng/mL",4.9 % RE
same,Accuracy (% RE),"[2]; Long Term Stability 26 Days, nominal 1000 ng/mL",0.4 % RE
same,Concentration Measured (Mean ± S.D.),"[2]; Long Term Stability 26 Days, −20°C, nominal 5 ng/mL",5.24 ± 0.08 ng/mL
same,Concentration Measured (Mean ± S.D.),"[2]; Long Term Stability 26 Days, −20°C, nominal 1000 ng/mL",1004.39 ± 25.98 ng/mL
same,Accuracy (% RE),"[2]; Long Term Stability 111 Days, nominal 5 ng/mL",−1.3 % RE
same,Accuracy (% RE),"[2]; Long Term Stability 111 Days, nominal 1000 ng/mL",−4.3 % RE
same,Concentration Measured (Mean ± S.D.),"[2]; Long Term Stability 111 Days, −20°C, nominal 5 ng/mL",4.94 ± 0.29 ng/mL
same,Concentration Measured (Mean ± S.D.),"[2]; Long Term Stability 111 Days, −20°C, nominal 1000 ng/mL",956.77 ± 79.26 ng/mL
same,Concentration Measured (Mean ± S.D.),"[2]; Post Preparation (237 Hours), ambient temperature, nominal 10 ng/mL",10.79 ± 0.25 ng/mL
same,Concentration Measured (Mean ± S.D.),"[2]; Post Preparation (237 Hours), ambient temperature, nominal 30 ng/mL",32.20 ± 1.40 ng/mL
same,Concentration Measured (Mean ± S.D.),"[2]; Post Preparation (237 Hours), ambient temperature, nominal 75 ng/mL",83.79 ± 2.06 ng/mL
same,Concentration Measured (Mean ± S.D.),"[2]; Post Preparation (237 Hours), ambient temperature, nominal 750 ng/mL",838.83 ± 22.57 ng/mL
same,Accuracy (% RE),"[2]; Post Preparation (237 Hours), nominal 10 ng/mL",7.88 % RE
same,Accuracy (% RE),"[2]; Post Preparation (237 Hours), nominal 30 ng/mL",7.32 % RE
same,Accuracy (% RE),"[2]; Post Preparation (237 Hours), nominal 75 ng/mL",11.72 % RE
same,Accuracy (% RE),"[2]; Post Preparation (237 Hours), nominal 750 ng/mL",11.84 % RE
same,stability in mouse plasma,[2]; all of the conditions tested in the validation,very stable
same,stability in mouse plasma,"[2]; ambient temperature, five hours and 237 hours",stable
same,stability in mouse plasma,"[2]; long-term at –20°C, 26 days and 111 days",stable
same,pKa,[3],5
same,lipid solubility,[3]; source not stated,highly lipid-soluble
same,IC50,[4],1 µM
same,concentration at which activity of the Rho GTPase Cdc42 is inhibited,[5],> 10 µM
same,concentration at which apoptosis is activated,[6],> 10 µM
same,concentration at which cell viability is reduced,[6],> 10 µM
same,interaction of Rac with Vav2,[7],disrupt
same,activity of PAK1,[8],inhibit
same,Rac-directed lamellipodia formation and directed cell migration,[9],inhibit
same,Akt and Jun kinase (JNK) activities,[10],decreased
same,expression of c-Myc and Cyclin D,[11],decreased
same,human T-lymphocyte migration,[12],inhibits
same,murine melanoma cell migration,[13],inhibits
same,human leukemic cell growth,[14],inhibits
same,murine leukemic cell growth,[15],inhibits
same,Rac activity and capillary tube formation of endothelial cells,[16],inhibition
same,"tumor growth, metastasis and angiogenesis",[17],"effective at reducing mammary fat pad tumor growth, metastasis, and angiogenesis"
